Laboratory results reported in ChEMBL document CHEMBL1629587, “Discovery of a small-molecule inhibitor of {beta}-1,6-glucan synthesis” (2009).
Values after ≈ are worked out from the molar mass of the structure shown. Active and inactive are the calls of the source. The calls are words filed in the database; no cut-off is given here.

What was measured:
[1] = test system: Staphylococcus aureus; assay: Antibacterial activity against Staphylococcus aureus 209P; type: functional
[2] = test system: Aspergillus terreus; assay: Antifungal activity against Aspergillus terreus ATCC 28301 after 24 hrs by microdilution method; type: functional; conditions: ATCC 28301, 24 h
Summary of the method: (§1)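 CLSI broth microdilution run at 30°C instead of standard temperature; starting inoculum 1 × 10^3 to 3 × 10^3 cells/ml; DMSO under 1% final. Endpoints: MIC-0 = lowest concentration giving an optically clear well; MIC-2 = 50% drop versus drug-free control in absorbance at 570 nm with alamar blue redox indicator, used because treated cells clump.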

[3] = test system: Trichosporon asahii; assay: Antifungal activity against Trichosporon asahii ATCC 90039 at 32 ug/ml after 24 hrs by microdilution method; type: functional, organism-based; summary of the method: as §1
[4] = test system: PC-6; assay: Cytotoxicity against human PC6 cells; type: functional
Summary of the method: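 Human PC-6 lung cancer cells; growth inhibition read as GI50; DMSO kept below 0.5% final for human cells.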

[5] = test system: Nakaseomyces glabratus; assay: Fungistatic activity aganist Candida glabrata IFO0622assessed as growth inhibition at 1 to 16 ug/ml by time-kill study; type: functional, organism-based; conditions: IFO0622
Summary of the method: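 Exponentially growing cells suspended at 1 × 10^4 cells/ml in RPMI 1640 with or without drug, shaken gently at 30°C; samples taken at 2, 4, 8, 24 and 48 h, diluted and spread on SDA, colonies counted after overnight incubation at 30°C to give viable cell numbers.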

[6] = test system: Candida albicans; assay: Antifungal activity against Candida albicans ATCC MYA-573 after 24 hrs by microdilution method; type: functional; conditions: ATCC MYA-573, 24 h; summary of the method: as §1
[7] = test system: Aspergillus flavus; assay: Antifungal activity against Aspergillus flavus ATCC 64025 after 24 hrs by microdilution method; type: functional; conditions: ATCC 64025, 24 h; summary of the method: as §1
[8] = test system: Aspergillus fumigatus; assay: Antifungal activity against Aspergillus fumigatus ATCC 36607 after 24 hrs by microdilution method; type: functional; conditions: ATCC 36607, 24 h; summary of the method: as §1
[9] = test system: Saccharomyces cerevisiae; assay: Fungicidal activity against Saccharomyces cerevisiae CT-1a mutant after 24 hrs by microdilution method; type: functional
[10] = test system: Candida albicans; assay: Inhibition of hyphal elongation of Candida albicans ATCC 24433 at 16 ug/ml after 24 hrs by microscopy; type: functional, organism-based
Summary of the method: (§2)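 Hyphae induced in HFM-7 medium (Lee's medium also used) on type I collagen-coated wells, drug 0, 1, 4 or 16 μg/ml; static culture at 37°C, viewed by light microscopy after 6 h or 24 h.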

[11] = test system: Candida albicans; assay: Antifungal activity against Candida albicans ATCC 24433 after 24 hrs by microdilution method; type: functional; conditions: ATCC 24433, 24 h; summary of the method: as §1
[12] = test system: Trichosporon asahii; assay: Antifungal activity against Trichosporon asahii ATCC 90039 after 24 hrs by microdilution method; type: functional; conditions: ATCC 90039, 24 h; summary of the method: as §1
[13] = test system: Saccharomyces cerevisiae; assay: Inhibition of mannan synthesis in Saccharomyces cerevisiae AY-10 assessed as reduction in [14C]glucose incorporation at 0.078 to 1.25 ug/ml after 1 hr; type: functional, organism-based
Summary of the method: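 Exponential cells in RPMI 1640 at A595 about 0.6, pulse-labelled with [14C]glucose 2 μCi/ml plus drug at 30°C, sampled at 1 and 3 h. Cell wall fractionated: mannan from 3% NaOH extracts at 80°C by Fehling's reaction; residue digested with Zymolyase 100T (1 mg/ml), insoluble part = chitin; β-1,3-glucan = total glucan minus dialysed β-1,6-glucan. Scintillation counting; % change versus untreated.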

[14] = test system: Candida albicans; assay: Inhibition of hyphal elongation of Candida albicans ATCC 24433 at 4 ug/ml after 6 hrs by microscopy; type: functional, organism-based; summary of the method: as §2
[15] = test system: Candida albicans; assay: Inhibition of hyphal elongation of Candida albicans ATCC 24433 at 16 ug/ml after 6 hrs by microscopy; type: functional, organism-based; summary of the method: as §2
[16] = test system: Saccharomyces cerevisiae; assay: Fungicidal activity against Saccharomyces cerevisiae AY-10-R4 mutant after 24 hrs by microdilution method; type: functional; conditions: AY-10-R4, 24 h
[17] = test system: Candida albicans; assay: Inhibition of hyphal elongation of Candida albicans ATCC 24433 at 4 ug/ml after 24 hrs by microscopy; type: functional, organism-based; summary of the method: as §2
[18] = test system: Saccharomyces cerevisiae; assay: […] activity against Saccharomyces cerevisiae AY-10 transformed with pRS416-31 carrying KRE6 gene after 24 hrs by microdilution method; type: functional; conditions: AY-10, 24 h
[19] = test system: Saccharomyces cerevisiae; assay: […] activity against Saccharomyces cerevisiae AY-10 transformed with empty vector pRS416 after 24 hrs by microdilution method; type: functional; conditions: AY-10, 24 h
[20] = test system: Clavispora lusitaniae; assay: Antifungal activity against Candida lusitaniae ATCC 200951 after 24 hrs by microdilution method; type: functional; conditions: ATCC 200951, 24 h; summary of the method: as §1
[21] = test system: Saccharomyces cerevisiae; assay: […] activity against Saccharomyces cerevisiae AY-10 transformed with pRS416-13 carrying ADP1 gene after 24 hrs by microdilution method; type: functional; conditions: AY-10, 24 h
[22] = test system: Escherichia coli; assay: Antibacterial activity against Escherichia coli NIHJ; type: functional
[23] = test system: Saccharomyces cerevisiae; assay: Fungicidal activity against Saccharomyces cerevisiae AY-10-R16 mutant after 24 hrs by microdilution method; type: functional; conditions: AY-10-R16, 24 h
[24] = test system: Candida tropicalis; assay: Antifungal activity against Candida tropicalis TIMM0313 after 24 hrs by microdilution method; type: functional; conditions: TIMM0313, 24 h; summary of the method: as §1
[25] = test system: Candida tropicalis; assay: Fungicidal activity against Candida tropicalis TIMM0313 after 24 hrs by microdilution method; type: functional; conditions: TIMM0313, 24 h
Summary of the method: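 Fungicidal concentration: after the MIC plate read, 4 μl from each well transferred into 200 μl MOPS-buffered RPMI, incubated 24 h at 30°C; MFC = lowest drug concentration with no visible growth.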

[26] = test system: Saccharomyces cerevisiae; assay: […] activity against Saccharomyces cerevisiae AY-10 after 24 hrs by microdilution method; type: functional; conditions: AY-10, 24 h
[27] = test system: Candida albicans; assay: Induction of multibudding phenotype in Candida albicans ATCC 24433 after 18 hrs by microscopy; type: functional, organism-based
Summary of the method: (§3)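 Exponential-phase cells suspended in RPMI 1640 with or without drug (2 μg/ml shown), shaken gently 18 h at 30°C, fixed in 3% glutaraldehyde in 0.1 M phosphate buffer, inspected by inverted light microscopy.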

[28] = test system: Saccharomyces cerevisiae; assay: Fungicidal activity against Saccharomyces cerevisiae CT-2a mutant after 24 hrs by microdilution method; type: functional
[29] = test system: Saccharomyces cerevisiae; assay: Fungicidal activity against Saccharomyces cerevisiae AY-10-R15 mutant after 24 hrs by microdilution method; type: functional; conditions: AY-10-R15, 24 h
[30] = test system: Saccharomyces cerevisiae; assay: Antifungal activity against Saccharomyces cerevisiae YPH500 after 24 hrs by microdilution method; type: functional; conditions: YPH500, 24 h
Summary of the method: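 CLSI broth microdilution, incubated at 30°C, starting inoculum 1 × 10^3 to 3 × 10^3 cells/ml; drugs from DMSO, final DMSO below 1%. MIC-0 is the lowest concentration giving an optically clear well. MIC-2 is read with alamar blue as a 50% drop in A570 versus the drug-free control; both endpoints were recorded.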

[31] = test system: Candida parapsilosis; assay: Antifungal activity against Candida parapsilosis IFO1396 after 24 hrs by microdilution method; type: functional; conditions: Lodderomyces parapsilosis, IFO1396, 24 h; summary of the method: as §1
[32] = test system: Saccharomyces cerevisiae; assay: Induction of multibudding phenotype in Saccharomyces cerevisiae YPH500 after 18 hrs by microscopy; type: functional, organism-based; summary of the method: as §3
[33] = test system: Aspergillus sp.; assay: Antifungal activity against Aspergillus sp. at 32 ug/ml after 24 hrs by microdilution method; type: functional, organism-based; summary of the method: as §1

CCc1c(C)c(C#N)c2nc3ccccc3n2c1NCCN(CC)CC
MIC [1]: > 32 µg/mL
MIC [2]: > 32 µg/mL
MIC50 [2]: > 32 µg/mL
Activity [3]: inactive
GI50 [4]: > 16 µg/mL
Activity [5]: Dose-dependent effect
MIC [6]: 32 µg/mL (≈ 91.6 µM)
MIC50 [6]: 16 µg/mL (≈ 45.8 µM)
MIC [7]: > 32 µg/mL
MIC50 [7]: > 32 µg/mL
MIC [8]: > 32 µg/mL
MIC50 [8]: > 32 µg/mL
MIC [9]: 8 µg/mL (≈ 22.9 µM)
inhibition [10]: Active
MIC [11]: 32 µg/mL (≈ 91.6 µM)
MIC50 [11]: 8 µg/mL (≈ 22.9 µM)
MIC [12]: > 32 µg/mL
MIC50 [12]: > 32 µg/mL
inhibition [13]: inactive
inhibition [14]: Active
inhibition [15]: Active
MIC [16]: 8 µg/mL (≈ 22.9 µM)
inhibition [17]: Active
MIC [18]: 32 µg/mL (≈ 91.6 µM)
MIC [19]: 2 µg/mL (≈ 5.72 µM)
MIC [20]: 16 µg/mL (≈ 45.8 µM)
MIC50 [20]: 8 µg/mL (≈ 22.9 µM)
MIC [21]: 4 µg/mL (≈ 11.4 µM)
MIC [22]: > 32 µg/mL
MIC [23]: 4 µg/mL (≈ 11.4 µM)
MIC [24]: 8 µg/mL (≈ 22.9 µM)
MIC50 [24]: 1 µg/mL (≈ 2.86 µM)
MFC [25]: > 32 µg/mL
MIC [26]: 2 µg/mL (≈ 5.72 µM)
Activity [27]: Active
MIC [28]: > 64 µg/mL
MIC [29]: > 64 µg/mL
MIC [30]: 2 µg/mL (≈ 5.72 µM)
MIC50 [30]: 1 µg/mL (≈ 2.86 µM)
MIC [31]: > 32 µg/mL
MIC50 [31]: 4 µg/mL (≈ 11.4 µM)
Activity [32]: Active
Activity [33]: inactive
